Assay results taken from ChEMBL document CHEMBL4007461, “Synthesis, Antiviral Potency, in Vitro ADMET, and X-ray Structure of Potent CD4 Mimics as Entry Inhibitors That Target the Phe43 Cavity of HIV-1 gp120” (J Med Chem, 2017).
Values after ≈ are worked out from the molar mass of the structure shown. Blank lines part the entries; values can stand above or below the compound they belong to. Active and inactive are the calls of the source. The calls are words filed in the database; no cut-off is given here.

What was measured:
[1] = Inhibition of HIV1 reverse transcriptase by colorimetric assay; design: species or system Human immunodeficiency virus 1
Summary of the method: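 HIV-1 reverse transcriptase activity measured with a commercial colorimetric reverse transcriptase kit, following the maker's instructions.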

[2] = Inhibition of HIV1 HXB2 gp120-mediated cell to cell fusion using human MAGI-CCR5 cells as indicator cells and Env/Tat-expressing HL2/3 cells as effector cells preincubated with MAGI-CCR5 cells for 1 hr followed by HL2/3 cells addition by beta-galactosidase reporter gene assay; settings: Human immunodeficiency virus 1, HXB2
[3] = Apparent permeability from apical to basolateral side in human Caco2 cells at 10 uM at pH 7.4 by LC-MS/MS analysis; format: ADME, cell-based; settings: Caco-2, pH 7.4
Summary of the method: (§1)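 Caco-2 cells, passage 40-60, seeded on Transwell inserts at 1 x 10^5 cells/cm2 and grown 20 days in DMEM. Monolayers equilibrated 40 min in HBSS. Donor: compound at 10 µM final, 1% DMSO, in HBSS pH 7.4 with lucifer yellow as integrity marker. Sampled at 120 min, A-B and B-A, in duplicate, by LC-MS/MS. Papp = (dQ/dt)/(C0 × A); efflux ratio = Papp(B-A)/Papp(A-B).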

[4] = Apparent permeability from basolateral to apical side in human Caco2 cells at 10 uM at pH 7.4 by LC-MS/MS analysis; format: ADME, cell-based; settings: Caco-2, pH 7.4; summary of the method: as §1
[5] = Inhibition of CYP1A in human liver microsomes using ethoxyresorufin as substrate after 5 mins in presence of NADPH by LC-MS/MS analysis
[6] = Aqueous solubility of the compound at 1 to 100 uM in PBS at pH 7.4 after 2 hrs by turbidimetric analysis; format: physicochemical
Summary of the method: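 DMSO stocks diluted 1:100 into phosphate-buffered saline pH 7.4, giving 1, 3, 10, 30 and 100 µM final in 1% DMSO. Seven replicate wells per concentration, incubated 2 h at 37 °C, absorbance read at 620 nm. Solubility taken as the concentration giving absorbance above the 1% DMSO vehicle.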

[7] = biological target: Voltage-gated inwardly rectifying potassium channel KCNH2 (Homo sapiens, UniProt Q12809); experiment: Inhibition of human ERG expressed in CHO cells by patch clamp electrophysiology assay; format: cell-based
[8] = system: Human immunodeficiency virus 1; experiment: Antiviral activity against ENV pseudotyped CCR5-tropic HIV1 subtype D QA013.70I.ENV.M12; format: functional; settings: Human immunodeficiency virus 1, subtype D QA013.70I.ENV.M12
Summary of the method: (§2)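 Env-pseudotyped viruses made by co-transfecting HEK293T cells with an Env-deleted pSG3 backbone (8 µg) and an Env-expression plasmid (8 µg). Supernatants were harvested 2 days after transfection, filtered, titered and stored at −80 °C. They were used for single-cycle infection, and IC50 was taken from percent inhibition.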

[9] = Cytotoxicity against human TZM-bl cells incubated for 3 days by XTT assay; format: cell-based; settings: TZM-bl cells
Summary of the method: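 TZM-bl cells, 1 x 10^4/well, cultured overnight at 37 °C. Compounds added at graded concentrations for three days.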

Cytochrome P450 3A4 = Cytochrome P450 3A4 (Homo sapiens, UniProt P08684); experiment: Inhibition of CYP3A4 in human liver microsomes using midazolam as substrate after 5 mins in presence of NADPH by LC-MS/MS analysis; format: ADME
[10] = Cytotoxicity against human MT2 cells incubated for 4 days by XTT assay; format: cell-based; settings: MT2 cells
Summary of the method: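 Run alongside the MT-2 multicycle infection assay. Compound at graded concentrations mixed with an equal volume of MT-2 cells (10^5 cells/ml). Medium replaced next day and culture continued four days.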

Cytochrome P450 2D6 = Cytochrome P450 2D6 (Homo sapiens, UniProt P10635); experiment: Inhibition of CYP2D6 in human liver microsomes using dextromethorphan as substrate after 5 mins in presence of NADPH by LC-MS/MS analysis; format: ADME
[11] = system: Human immunodeficiency virus 1; experiment: Antiviral activity against ENV pseudotyped CCR5-tropic HIV1 subtype C 225925-2, clone 22; format: functional; settings: Human immunodeficiency virus 1, subtype C 225925-2, clone 22; summary of the method: as §2
[12] = system: Human immunodeficiency virus 1; experiment: Antiviral activity against ENV pseudotyped CCR5-tropic HIV1 subtype D QD435.100M.ENV.B5; format: functional; settings: Human immunodeficiency virus 1, subtype D QD435.100M.ENV.B5; summary of the method: as §2
Cytochrome P450 2C19 = Cytochrome P450 2C19 (Homo sapiens, UniProt P33261); experiment: Inhibition of CYP2C19 in human liver microsomes using mephenytoin as substrate after 60 mins in presence of NADPH by LC-MS/MS analysis; format: ADME
[13] = Metabolic stability in human liver microsomes assessed as compound remaining at 45 mins in presence of NADPH by LC-MS/MS analysis; format: ADME, microsome; settings: read-out: Stability
[14] = Intrinsic clearance in human liver microsomes assessed per mg protein in presence of NADPH by LC-MS/MS analysis; format: ADME, microsome; settings: read-out: CLH
[15] = Unbound fraction in human plasma at 5 uM by LC-MS/MS based equilibrium dialysis; format: ADME, cell-free
Cytochrome P450 2C9 = Cytochrome P450 2C9 (Homo sapiens, UniProt P11712); experiment: Inhibition of CYP2C9 in human liver microsomes using tolbutamide as substrate after 60 mins in presence of NADPH by LC-MS/MS analysis; format: ADME
[16] = system: Human immunodeficiency virus 1; experiment: Antiviral activity against HIV1 HXB2 pseudovirus infected in human TZM-bl cells assessed as inhibition of viral entry treated 1 hr post infection measured after 48 hrs by luciferase reporter gene assay; format: functional, cell-based
Summary of the method: (§3)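 TZM-bl cells, 1 x 10^4/well, cultured overnight at 37 °C, then infected with HXB2 Env pseudovirus. Plates spun 30 min at 2090 g at 4 °C, then held 90 min at 37 °C. Unbound virus washed off with PBS and fresh medium added. Compounds given at 10-15 times their IC50 at set times after infection. Cells lysed at 48 h and luciferase read. Two independent experiments, each in triplicate.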

[17] = system: Human immunodeficiency virus 1; experiment: Antiviral activity against HIV1 HXB2 pseudovirus infected in human TZM-bl cells assessed as inhibition of viral entry treated 2 to 4 hrs post infection measured after 48 hrs by luciferase reporter gene assay; format: functional, cell-based; summary of the method: as §3
[18] = system: Human immunodeficiency virus 1; experiment: Antiviral activity against HIV1 HXB2 pseudovirus infected in human TZM-bl cells assessed as inhibition of viral entry treated 8 hrs post infection measured after 48 hrs by luciferase reporter gene assay; format: functional, cell-based; summary of the method: as §3

Cytochrome P450 2D6, sequence (P10635 whole entry): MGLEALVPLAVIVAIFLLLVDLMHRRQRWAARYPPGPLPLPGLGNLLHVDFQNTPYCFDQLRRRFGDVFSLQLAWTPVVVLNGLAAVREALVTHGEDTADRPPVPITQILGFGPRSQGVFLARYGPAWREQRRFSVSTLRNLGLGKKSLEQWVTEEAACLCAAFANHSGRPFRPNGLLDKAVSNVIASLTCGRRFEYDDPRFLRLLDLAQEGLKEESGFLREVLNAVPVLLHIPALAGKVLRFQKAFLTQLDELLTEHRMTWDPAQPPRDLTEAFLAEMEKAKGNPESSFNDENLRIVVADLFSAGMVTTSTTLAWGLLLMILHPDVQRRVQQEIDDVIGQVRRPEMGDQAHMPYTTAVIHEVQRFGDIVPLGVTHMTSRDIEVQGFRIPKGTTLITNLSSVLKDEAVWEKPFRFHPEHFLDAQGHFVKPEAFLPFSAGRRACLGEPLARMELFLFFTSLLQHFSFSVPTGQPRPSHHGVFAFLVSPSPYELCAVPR
Cytochrome P450 3A4, sequence (P08684 whole entry): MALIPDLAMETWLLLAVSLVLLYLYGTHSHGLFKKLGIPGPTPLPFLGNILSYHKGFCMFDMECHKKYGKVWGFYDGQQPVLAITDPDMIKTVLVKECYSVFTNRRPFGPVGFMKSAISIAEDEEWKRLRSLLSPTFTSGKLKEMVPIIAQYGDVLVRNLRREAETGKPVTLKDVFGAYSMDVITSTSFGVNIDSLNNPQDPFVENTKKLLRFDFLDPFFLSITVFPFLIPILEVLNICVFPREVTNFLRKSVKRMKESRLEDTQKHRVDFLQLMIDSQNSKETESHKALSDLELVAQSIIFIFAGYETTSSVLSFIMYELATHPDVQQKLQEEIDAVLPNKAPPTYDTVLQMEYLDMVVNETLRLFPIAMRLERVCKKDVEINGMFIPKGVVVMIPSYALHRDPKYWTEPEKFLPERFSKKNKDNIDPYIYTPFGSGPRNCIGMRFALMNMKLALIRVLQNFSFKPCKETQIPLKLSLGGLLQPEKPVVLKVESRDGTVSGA
Cytochrome P450 2C9, sequence (P11712 whole entry): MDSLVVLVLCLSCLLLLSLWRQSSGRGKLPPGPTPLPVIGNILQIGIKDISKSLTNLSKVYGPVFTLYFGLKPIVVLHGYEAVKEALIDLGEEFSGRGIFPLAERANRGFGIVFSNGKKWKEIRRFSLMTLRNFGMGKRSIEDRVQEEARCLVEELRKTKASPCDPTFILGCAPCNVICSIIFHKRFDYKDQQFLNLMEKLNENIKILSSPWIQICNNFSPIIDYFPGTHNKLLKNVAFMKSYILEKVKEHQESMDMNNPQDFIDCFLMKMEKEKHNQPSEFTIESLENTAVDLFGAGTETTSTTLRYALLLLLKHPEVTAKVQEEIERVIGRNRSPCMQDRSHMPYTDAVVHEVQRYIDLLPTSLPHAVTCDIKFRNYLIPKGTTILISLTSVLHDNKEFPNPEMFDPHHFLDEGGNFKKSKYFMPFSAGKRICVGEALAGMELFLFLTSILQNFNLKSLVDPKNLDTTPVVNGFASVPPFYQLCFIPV
Voltage-gated inwardly rectifying potassium channel KCNH2, sequence (Q12809 whole entry): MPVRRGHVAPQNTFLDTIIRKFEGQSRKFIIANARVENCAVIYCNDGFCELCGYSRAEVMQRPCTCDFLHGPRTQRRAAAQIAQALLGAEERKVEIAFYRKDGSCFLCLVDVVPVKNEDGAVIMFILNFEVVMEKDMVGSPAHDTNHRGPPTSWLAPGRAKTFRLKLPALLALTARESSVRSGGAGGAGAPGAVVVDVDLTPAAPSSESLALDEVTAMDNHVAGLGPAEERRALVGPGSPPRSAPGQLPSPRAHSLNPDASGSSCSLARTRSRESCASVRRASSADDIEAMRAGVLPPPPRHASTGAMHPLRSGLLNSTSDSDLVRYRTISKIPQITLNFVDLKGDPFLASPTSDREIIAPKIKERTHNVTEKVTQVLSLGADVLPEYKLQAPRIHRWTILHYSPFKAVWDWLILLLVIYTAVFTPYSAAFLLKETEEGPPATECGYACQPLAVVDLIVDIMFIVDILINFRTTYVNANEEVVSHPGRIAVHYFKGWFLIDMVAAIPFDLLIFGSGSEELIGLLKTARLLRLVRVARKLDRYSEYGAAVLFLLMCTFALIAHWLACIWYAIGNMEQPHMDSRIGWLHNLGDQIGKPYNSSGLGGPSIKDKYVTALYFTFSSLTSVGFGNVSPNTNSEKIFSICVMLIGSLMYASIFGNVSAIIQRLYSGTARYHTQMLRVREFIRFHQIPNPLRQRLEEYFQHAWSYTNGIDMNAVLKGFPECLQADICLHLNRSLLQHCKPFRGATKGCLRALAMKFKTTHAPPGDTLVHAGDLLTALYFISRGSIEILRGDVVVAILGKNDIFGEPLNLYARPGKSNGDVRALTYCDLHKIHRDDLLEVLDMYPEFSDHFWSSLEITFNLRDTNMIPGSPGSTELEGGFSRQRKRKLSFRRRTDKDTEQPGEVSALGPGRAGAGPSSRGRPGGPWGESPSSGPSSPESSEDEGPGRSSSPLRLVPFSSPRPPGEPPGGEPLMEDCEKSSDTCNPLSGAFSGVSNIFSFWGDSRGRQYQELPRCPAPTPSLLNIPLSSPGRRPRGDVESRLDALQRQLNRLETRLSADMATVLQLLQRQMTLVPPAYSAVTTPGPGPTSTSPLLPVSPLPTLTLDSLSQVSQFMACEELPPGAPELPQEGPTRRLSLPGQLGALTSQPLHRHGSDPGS
Cytochrome P450 2C19, sequence (P33261 whole entry): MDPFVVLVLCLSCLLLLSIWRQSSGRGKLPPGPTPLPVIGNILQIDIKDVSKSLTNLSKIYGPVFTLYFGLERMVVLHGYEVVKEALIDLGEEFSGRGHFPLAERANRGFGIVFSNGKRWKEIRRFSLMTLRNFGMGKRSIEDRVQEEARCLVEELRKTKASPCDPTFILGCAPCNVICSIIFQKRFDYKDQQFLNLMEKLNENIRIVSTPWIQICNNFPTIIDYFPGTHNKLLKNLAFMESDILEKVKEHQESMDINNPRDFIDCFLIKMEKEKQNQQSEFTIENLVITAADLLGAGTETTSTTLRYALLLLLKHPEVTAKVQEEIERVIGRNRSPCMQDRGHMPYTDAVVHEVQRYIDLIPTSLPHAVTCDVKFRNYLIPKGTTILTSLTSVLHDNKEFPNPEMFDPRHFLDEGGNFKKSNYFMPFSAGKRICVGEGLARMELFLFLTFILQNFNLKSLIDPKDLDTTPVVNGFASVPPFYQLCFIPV

Compound: CC1(C)CC(NC(=O)C(=O)Nc2ccc(Cl)cc2)CC(C)(C)N1
IC50 [1]: > 300 µM
IC50 [2]: 2.9 µM

Papp A→B at 10 µM [3]: 7.62 ×10⁻⁶ cm/s
Papp B→A at 10 µM [4]: 37.4 ×10⁻⁶ cm/s
IC50 [5]: > 25 µM
solubility kinetic at 2 h [6]: > 100 µM
Compound: COc1cnc(-n2cnc(C)n2)c2[nH]cc(C(=O)C(=O)N3CCN(C(=O)c4ccccc4)CC3)c12

Compound: Cc1nc(C(NC(=O)c2ccc(-c3ccc(Cl)cc3)[nH]2)C2CCCCN2)sc1CO (stereo not given)
IC50 [7]: 3.8 µM
IC50 [8]: 0.79 µM
CC50 at 72 h [9]: 23.6 µM
IC50 [1]: 47 µM
IC50 (Cytochrome P450 3A4): > 25 µM
CC50 at 96 h [10]: 24.8 µM
IC50 [2]: 6.1 µM
IC50 (Cytochrome P450 2D6): > 25 µM
IC50 [11]: 1.1 µM
Papp A→B at 10 µM [3]: 2.31 ×10⁻⁶ cm/s
IC50 [12]: 1.4 µM
IC50 (Cytochrome P450 2C19): > 25 µM
Papp B→A at 10 µM [4]: 31.3 ×10⁻⁶ cm/s
remaining at […] [13]: 84%
microsomal CLint [14]: < 10 µL/min/mg
IC50 [5]: > 25 µM
solubility kinetic at 2 h [6]: 65 µM (≈ 28.9 µg/mL)
fraction unbound at 5 µM [15]: 0.114
IC50 (Cytochrome P450 2C9): > 25 µM

Compound: COc1ccnc2[nH]cc(C(=O)C(=O)N3CCN(C(=O)c4ccccc4)C[C@H]3C)c12
inhibition [16]: Active
inhibition [17]: inactive

Compound: Cc1nnc(C(=O)NC(C)(C)c2nc(C(=O)NCc3ccc(F)cc3)c(O)c(=O)n2C)o1
inhibition [18]: inactive

Compound: c1cc(CN2CCCNCCNCCCNCC2)ccc1CN1CCCNCCNCCCNCC1
inhibition [16]: Active
inhibition [17]: inactive
